# S100A4 inh HTS = inhibitors of S100A4-myosin IIA peptide binding, primary screen, biochemical, fluorescence polarization, TAMRA-MyoIIA peptide. AID 652163, 2013. Protein S100-A4 (Homo sapiens), P26447. 0.14% of 360,000 active. inhibition, % at 10.7 µM;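 active = mean inhibition of at least 70% across replicates, with every replicate also reaching that level; inconclusive = mean inhibition reaches 70% but some replicates fall short; inactive = mean inhibition below 70%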
#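 Test system: S100A4 monomer protein. Medium: HEPES buffer with Ca2+, pH 7.2. Reagent: fluorescent myosin IIA peptide, 5 nM. Compound dosing: single-point compound testing. Timing: 5 min between mix addition and reading. Benchmarks: DMSO neutral and TFP positive wells.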
# ERAP1 inh = human ERAP1 aminopeptidase inhibitors, primary screen, biochemical, single point, plate reader; AID 652197, 2013; 0.15% of 340,000 active; Endoplasmic reticulum aminopeptidase 1 (Homo sapiens), Q9NZ08; recombinant ERAP1, Leu-AMC fluorescence, 60 min; inhibition, % at 10.7 µM;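 active = mean replicate inhibition of at least 30%, or all replicates individually reaching that 30% level; inactive = mean below 30% and not every replicate reaching it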;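 also: 0% = neutral control wells and 100% = L-leucinethiol positive control wells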
# Target sequence (Q9NZ08 whole entry, looked up): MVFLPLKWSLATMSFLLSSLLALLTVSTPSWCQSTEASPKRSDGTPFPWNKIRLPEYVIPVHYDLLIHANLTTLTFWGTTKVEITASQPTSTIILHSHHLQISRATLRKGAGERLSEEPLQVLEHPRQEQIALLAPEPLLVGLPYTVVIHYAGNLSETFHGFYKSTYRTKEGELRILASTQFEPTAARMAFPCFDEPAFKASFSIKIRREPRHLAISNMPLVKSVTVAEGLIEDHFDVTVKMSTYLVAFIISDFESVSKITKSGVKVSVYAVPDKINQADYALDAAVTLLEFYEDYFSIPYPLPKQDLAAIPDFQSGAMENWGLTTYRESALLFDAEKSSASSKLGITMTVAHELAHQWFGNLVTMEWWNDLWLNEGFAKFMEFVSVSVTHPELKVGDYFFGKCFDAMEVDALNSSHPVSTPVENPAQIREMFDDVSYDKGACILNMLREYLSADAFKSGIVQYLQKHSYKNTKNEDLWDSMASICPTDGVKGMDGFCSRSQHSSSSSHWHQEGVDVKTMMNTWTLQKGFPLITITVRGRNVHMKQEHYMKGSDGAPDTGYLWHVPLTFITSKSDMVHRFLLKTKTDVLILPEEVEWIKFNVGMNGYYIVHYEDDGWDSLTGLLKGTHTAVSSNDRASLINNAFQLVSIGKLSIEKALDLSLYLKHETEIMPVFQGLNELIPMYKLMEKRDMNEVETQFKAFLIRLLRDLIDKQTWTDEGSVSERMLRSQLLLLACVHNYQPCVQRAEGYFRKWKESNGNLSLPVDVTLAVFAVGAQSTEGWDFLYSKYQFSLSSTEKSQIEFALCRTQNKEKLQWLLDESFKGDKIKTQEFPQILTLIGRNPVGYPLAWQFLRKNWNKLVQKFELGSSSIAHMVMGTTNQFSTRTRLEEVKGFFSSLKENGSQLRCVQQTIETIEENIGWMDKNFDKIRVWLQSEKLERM
# CAL PDZ FP-1 = CAL PDZ peptide-binding inhibitors, primary screen, biochemical, fluorescence polarization, Cer-tagged CAL PDZ, HTS | Golgi-associated PDZ and coiled-coil motif-containing protein (Homo sapiens), Q9HD26 | AID 504414, 2011 | 0.02% of 330,000 active | inhibition, % at 20 µM | purified CAL PDZ, TMR-peptide fluorescence polarization, 1 h;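 active = highest replicate inhibition of at least 40%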;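 also: plate controls were DMSO neutral control wells for no effect and unlabeled competitor peptide control wells for full effect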
#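 Assay system – tagged CAL PDZ protein CerCALP, purified · Timing – 1 h at RT · Compound – single point, 20 µM · Measured by – fluorescence polarization from S- and P-plane intensities, G-factor corrected · Evaluation – inhibition from polarization loss · Probe or stimulus – TMR reporter peptide T*-PRC34 · Buffer or medium – pH 7.4 phosphate-saline buffer, reducing agent, detergent, IgG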
# SIRT5 block = SIRT5 desuccinylase inhibitors, primary screen, biochemical, fluorescence imaging, single point, set 5; NAD-dependent protein deacylase sirtuin-5, mitochondrial (Homo sapiens), Q9NXA8; Purified SirT5, succinyl-peptide AMC, trypsin-coupled fluorescence; inhibition, % at 15 µM; 1.1% of 330,000 active; in the data active = inhibition above about 15%; inconclusive = no clear call, values can overlap the other calls
# DENV2 CPE = inhibitors of DENV2 cytopathic effect, primary screen, cell-based, plate reader, single concentration | DENV2-infected cells, cytopathic effect rescue | CPE inhibition, % at 9.99 µM | 1.7% of 350,000 active | AID 651640, 2012; in the data active = CPE inhibition above about 20%, passing the limit was not always enough; inconclusive = no clear call, values can overlap the other calls; tested in BHK-21 cells;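 also: 0% = median of neutral control wells and 100% = median of positive control wells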
# CAL PDZ FP-2 = untagged CAL PDZ binding inhibitors, primary screen, biochemical, fluorescence polarization, HTS; Golgi-associated PDZ and coiled-coil motif-containing protein (Homo sapiens), Q9HD26; purified CAL PDZ, TMR-peptide fluorescence polarization, 1 h; inhibition, % at 24.9 µM; 0.92% of 300,000 active;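 active = mean inhibition of at least 30% with at least half of replicates also reaching 30%; inconclusive = no clear call, values can overlap the other calls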;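 also: 0% = DMSO neutral control and 100% = excess unlabeled competitor peptide PRC23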
# Active calls of the source: *; u = inconclusive; x = no result given; ! = not active in a repeat. Most compounds without a hit are left out; they make up all but 2.9% or so of the library.
SMILES,S100A4 inh HTS,ERAP1 inh,CAL PDZ FP-1,SIRT5 block,DENV2 CPE,CAL PDZ FP-2
CC1(C)Cc2c(cnn2-c2ccc(F)cc2)C(NC(=O)c2ccc(=O)oc2)C1 (stereo unspecified),-2,2,0,4,70*,15
CC(=O)NC[C@@H]1[C@@H](c2ccc(-c3ccccc3F)cc2)[C@H](CO)N1C(=O)C1CC1,4,-1,x,2,-8,x
O=C1CCCN1CC(O)CS(=O)(=O)Cc1ccccc1Cl (stereo unspecified),0,2,0,-2,5,10
COc1ccc(OCC(O)CN(C)C(=O)/C=C/c2cccc([N+](=O)[O-])c2)cc1 (stereo unspecified),7,3,-2,-2,-2,86*
CC(C)(C)[S@@](=O)N1Cc2cc(C(=O)NCCc3ccncc3)nc(-c3cccc(-c4ccc(C#N)cc4)c3)c2[C@H]1CCO,11,-1,x,0,-4,x
O=C(C1CCCN(S(=O)(=O)c2ccccc2)C1)N1CCN(c2ncccn2)CC1 (stereo unspecified),x,x,-1,x,x,-2
C/C=C/c1ccc([C@H]2[C@@H](CO)N(CC3CCOCC3)C23CN(S(=O)(=O)CC)C3)cc1,18,-21,x,-5,27*,x
O=C(CSc1nc2ncccc2[nH]1)NCc1ccco1,-1,-1,-1,2,4,59*
C[C@@H]1CN([C@@H](C)CO)C(=O)CCCn2nncc2CO[C@H]1CN(C)Cc1cccc2c1OCCCO2,2,-4,x,-2,45*!,x
CN(CC(=O)NCC(=O)Nc1ccc(F)cc1)CC(=O)Nc1ccc(Cl)c(C(F)(F)F)c1,-1,0,-1,-2,2,47*
OC1CCCCC1,-1,-3,-1,x,67*,-8
CC12CN3CC(C)(CN(C1)C3c1ccc3ccccc3c1O)C2=O (stereo unspecified),10,2,x,-1,x,93*
C[C@H]1CN([C@@H](C)CO)C(=O)c2cc(NC(=O)CCN3CCOCC3)ccc2O[C@H]1CN(C)C(=O)Nc1ccc2c(c1)OCO2,-4,1,x,20*,6,x
COc1ccc(NC(=O)N(C)C[C@@H]2Oc3cc(C#CCC(C)C)ccc3S(=O)(=O)N([C@@H](C)CO)C[C@@H]2C)cc1,-7,1,x,29*,4,x
O=C1c2cccc3c(O)ccc(c23)C(=O)N1Cc1ccco1,17,9,0,8,24*,0
CN(C)S(=O)(=O)c1cccc(NC(=O)c2cc3c(=O)n4ccccc4nc3s2)c1,-1,-2,-3,16*,-2,-3
C[C@@H]1CCCCO[C@@H](CN(C)C(=O)Cc2ccccc2)[C@H](C)CN([C@@H](C)CO)C(=O)c2cc(NC(=O)CCCN(C)C)ccc2O1,-6,-2,x,1,-10,x
CC1CCCN(C(=O)c2ccc(COc3ccccc3Br)cc2)C1 (stereo unspecified),x,x,-1,x,x,40*
COc1ccc2c3c([nH]c2c1)[C@H](CO)N(C(=O)c1cccnc1)CC31CCN(C(=O)Nc2cccc(F)c2)CC1,9,5,x,5,15,x
COc1ccc2c3c(n(C)c2c1)[C@H](CO)N(C(=O)C1CCCC1)CC31CCN(C(=O)CC2CC2)CC1,5,-1,x,0,u,x
COc1ccccc1CNC(=O)C[C@H]1CC[C@H](NC(=O)CC2CC2)[C@H](CO)O1,-3,-1,x,-2,6,x
CO[C@H]1CN(C)C(=O)c2cc(NC(=O)C3CC3)ccc2OC[C@H](C)N(C(=O)c2ccccc2F)C[C@H]1C,4,6,x,-4,11,x
O=[N+]([O-])c1ccc2[nH]c(O)c(N=Nc3ccc(F)cc3)c2c1,3,-1,-1,-1,3,-9
Cc1noc(C)c1S(=O)(=O)Nc1ccc2c(c1)C(=O)N([C@H](C)CO)C[C@@H](C)[C@@H](CN(C)C(=O)Nc1ccc(F)cc1)OCCCC[C@@H](C)O2,2,3,x,5,u,x

# Source: PubChem
